From paper PMC8360131 (Angewandte Chemie (International Ed. in English), 2021)
Read-outs that look alike come from different tables or passages of the source. Each block holds one compound with its values, some of them ahead of it. *1 amine or outer side, *2 acyl side, *3 side chain or, on linkers, in order; H or OH if unused. Where a SMILES comes first, the peptide text is derived from it. [ ]: non-standard residue; d: D form. The star is where a group is joined. X1 = CCC(=O)C[C@H](O)C[C@@H](C)C[C@H](N[*:1])C(=O)[*:2]; Hexenoyl(2E,4S-Me) = CC[C@H](C)/C=C/C(=O)*; Leu(3R-OH) = CC(C)[C@@H](O)[C@H](N)C(=O)O; NH((S)CH(Me)CH2NMe2) = C[C@@H](CN(C)C)N*; Pro(4S-Me) = C[C@@H]1CN[C@H](C(=O)O)C1; NH(1-CH2NMe2-cBu) = CN(C)CC1(N*)CCC1; Oxazole4CO(2-Me) = Cc1nc(C(=O)*)co1; hCha = N[C@@H](CCC1CCCCC1)C(=O)O; NMeL = CN[C@@H](CC(C)C)C(=O)O; Aib = CC(C)(N)C(=O)O; βAla = NCCC(=O)O

Columns and labels:
[1] = tested on: Leishmania donovani axenic amastigotes (strain MHOM/ET/67/L82); experiment: L. donovani axenic amastigotes resazurin assay; assay type: cell-based
[2] = tested on: Leishmania donovani intracellular amastigotes; experiment: L. donovani intracellular amastigotes in macrophages; assay type: cell-based; conditions: read-out: L. donovani. Macrophage, mouse peritoneal macrophages
[3] = tested on: Trypanosoma cruzi (Tulahuen strain C2C4); experiment: T. cruzi assay in L6 cells; assay type: cell-based; conditions: read-out: T. cruzi; intracellular
Plasmodium falciparum = conditions: read-out: IC50 Plasmodium falciparum; cited from earlier work
[4] = tested on: T. b. brucei bloodstream forms; experiment: TMRE mitochondrial membrane potential assay; assay type: cell-based
In short: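 The mitochondrial membrane potential of bloodstream-form T. b. brucei (NYsm) was quantified with the potential-sensitive dye TMRE, before and after test compound treatment. TMRE fluorescence was expressed relative to control parasites. CCCP served as positive control.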

Trypanosoma brucei = conditions: read-out: IC50 Trypanosoma brucei; cited from earlier work
[5] = tested on: T. b. brucei 427 bloodstream forms; experiment: T. b. brucei bloodstream form resazurin IC50 assay; assay type: cell-based; conditions: read-out: activity on T. b. brucei; 72 h exposure
[6] = mice; cited from earlier work
[7] = tested on: bacteria, fungi, and cancer cells; conditions: cited from earlier work
T. brucei [8] = conditions: cited from earlier work
T. brucei [9] = conditions: cited from earlier work; remark: listed apart in the source
[10] = tested on: T. b. brucei bloodstream forms; experiment: MitoTracker fluorescence microscopy; assay type: cell-based; conditions: 24 h treatment; 4 and 5 at 40 nM final concentration
In short: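 Bloodstream-form T. b. brucei (NYsm strain) were exposed to test compound for 24 h, some at 40 nM final concentration. Cells were then incubated with the mitochondrial membrane potential-dependent dye MitoTracker, co-stained with DAPI and anti-ATOM40, and examined by fluorescence microscopy with DIC imaging. Untreated parasites were stained in parallel.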

[11] = read-out: L. donovani. axenic amastigotes, range in parentheses

Compound: CCC(=O)C[C@H](O)C[C@@H](C)C[C@H](NC(=O)[C@@H]1C[C@H](C)CN1C(=O)/C=C/[C@@H](C)CC)C(=O)N[C@H](C(=O)NC(C)(C)C(=O)N[C@@H](CC(C)C)C(=O)N[C@@H](CC(C)C)C(=O)NC(C)(C)C(=O)NC(C)(C)C(=O)NCCC(=O)N[C@@H](C)CN(C)C)[C@H](O)C(C)C [leucinostatin A (1 a), leucinostatin A] ({Hexenoyl(2E,4S-Me)}-[Pro(4S-Me)][X1][Leu(3R-OH)][Aib]LL[Aib][Aib][βAla]-{NH((S)CH(Me)CH2NMe2)})
IC50 [1, 11]: 1.05 nM | IC50 [2]: 9.8 nM | IC50 [3]: 23 nM | IC50 (Plasmodium falciparum): 0.4 to 0.9 nM | TMRE fluorescence relative to control parasites [4]: concentration‐dependent decrease | IC50 (Trypanosoma brucei): 2.8 nM | IC50 [5]: 0.4 nM | ip LD50 [6]: 1.1 mg/kg

Compound: CCCCCCCCCCCCCCCCOP(=O)([O-])OCC[N+](C)(C)C [miltefosine]
IC50 ([1]; Leishmania donovani, read-out: L. donovani. axenic amastigotes [nM]): 483 nM

Compound: leucinostatin Y
activity compared with leucinostatin A [7]: far less active

Compound: leucinostatin B [leucinostatin B (1 b)]
curative effect (T. brucei [8]; 4×0.3 mg kg^−1 ip): curative effects | curative effect (T. brucei [8]; 4×1.0 mg kg^−1 ip): curative effects | mean duration of survival compared to untreated mice (T. brucei [9]; 4×0.3 mg kg^−1 ip): slightly increased | mice cured (T. brucei [9]; 4×0.3 mg kg^−1 ip): no mice were cured | mice cured (T. brucei [9]; 4×1.0 mg kg^−1 ip): one of 4 mice was cured | mean duration of survival (T. brucei [9]; 4×1.0 mg kg^−1 ip, untreated 11.3 days): 28 days

IC50 [3]: > 2000 nM
Compound: Cc1nc(C(=O)N2CCC[C@H]2C(=O)N[C@@H](CCC2CCCCC2)C(=O)N[C@@H](CC(C)C)C(=O)NC(C)(C)C(=O)N[C@@H](CC(C)C)C(=O)N(C)[C@@H](CC(C)C)C(=O)NC(C)(C)C(=O)NC(C)(C)C(=O)NCCC(=O)NC2(CN(C)C)CCC2)co1 [Compound 3] ({Oxazole4CO(2-Me)}-P[hCha]L[Aib]L[NMeL][Aib][Aib][βAla]-{NH(1-CH2NMe2-cBu)})
IC50 [1, 11]: 9260 nM | TMRE fluorescence relative to control parasites [4]: no changes | MitoTracker mitochondrial staining [10]: no changes
